Results published in ChEMBL document CHEMBL5316295, “Systematic Design of Adenosine Analogs as Inhibitors of a Clostridioides difficile-Specific DNA Adenine Methyltransferase Required for Normal Sporulation and Persistence” (J Med Chem, 2023).
Active and inactive are the calls of the source. No cut-off for these calls is given here.

What was measured:
[1] = target: mRNA (2'-O-methyladenosine-N(6)-)-methyltransferase (Homo sapiens) (UniProt Q9H4Z3); assay: Inhibition of human PCIF1 using m7GpppAmG as substrate and SAM as cosubstrate at 10 uM incubated for 15 mins
Chain of mRNA (2'-O-methyladenosine-N(6)-)-methyltransferase (Homo sapiens) (Q9H4Z3 whole entry): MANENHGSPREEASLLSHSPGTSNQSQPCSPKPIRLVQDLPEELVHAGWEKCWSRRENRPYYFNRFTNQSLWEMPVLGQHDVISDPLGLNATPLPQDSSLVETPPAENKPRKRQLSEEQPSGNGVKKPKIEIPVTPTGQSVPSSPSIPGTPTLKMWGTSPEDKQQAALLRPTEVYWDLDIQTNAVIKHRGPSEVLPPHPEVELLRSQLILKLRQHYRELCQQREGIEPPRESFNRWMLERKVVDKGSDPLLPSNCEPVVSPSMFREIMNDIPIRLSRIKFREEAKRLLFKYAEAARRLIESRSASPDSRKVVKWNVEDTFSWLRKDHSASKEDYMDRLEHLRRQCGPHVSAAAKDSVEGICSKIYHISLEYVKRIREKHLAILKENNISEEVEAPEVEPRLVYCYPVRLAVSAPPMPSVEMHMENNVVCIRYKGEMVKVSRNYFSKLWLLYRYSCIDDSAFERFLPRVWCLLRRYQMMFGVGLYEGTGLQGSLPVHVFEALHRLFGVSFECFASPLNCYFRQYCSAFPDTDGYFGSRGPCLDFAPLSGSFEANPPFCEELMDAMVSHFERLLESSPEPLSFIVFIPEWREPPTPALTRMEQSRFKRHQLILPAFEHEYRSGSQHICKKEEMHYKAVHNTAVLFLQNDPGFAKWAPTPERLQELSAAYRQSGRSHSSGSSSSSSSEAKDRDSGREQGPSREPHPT
Procedure, shortened: (§1)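 Enzyme 0.1 μM with 5 μM RNA, 30 μM SAM and 10 μM inhibitor at ~22 °C in 50 mM Tris–HCl pH 7.5, 100 mM NaCl, 1 mM DTT, 0.25% DMSO. PCIF1 run 15 min with capped RNA; MettL5-Trm112 run 1 h with ssRNA.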

[2] = Binding affinity to Clostridioides difficile-specific DNA adenine methyltransferase by MicroCal PEAQ-ITC instrument analysis
[3] = target: METTL5-TRM112 (Homo sapiens) (UniProt Q9UI30+Q9NRN9); assay: Inhibition of human METTL5/TRM112 using 5'-UCG UAA CAA GGU UU-3' as substrate and SAM as cosubstrate at 10 uM incubated for 1 hr; assay type: protein-complex assay; procedure, shortened: as §1
[4] = target: DNMT3A-DNMT3L (Mus musculus) (UniProt O88508+Q9CWR8); assay: Inhibition of mouse DNMT3A/DNMT3L using 5'-G CATGCGTTCTAATTAGAAUGCATG-3' and 3'-GTA CGS AAG ATT AAT CTT GCG TAC G-5' as substrate and SAM as cosubstrate at 10 uM incubated for 1 hr; assay type: protein-complex assay
Chain of DNMT3A-DNMT3L (Mus musculus) (Q9CWR8 whole entry, looked up, other chains not shown): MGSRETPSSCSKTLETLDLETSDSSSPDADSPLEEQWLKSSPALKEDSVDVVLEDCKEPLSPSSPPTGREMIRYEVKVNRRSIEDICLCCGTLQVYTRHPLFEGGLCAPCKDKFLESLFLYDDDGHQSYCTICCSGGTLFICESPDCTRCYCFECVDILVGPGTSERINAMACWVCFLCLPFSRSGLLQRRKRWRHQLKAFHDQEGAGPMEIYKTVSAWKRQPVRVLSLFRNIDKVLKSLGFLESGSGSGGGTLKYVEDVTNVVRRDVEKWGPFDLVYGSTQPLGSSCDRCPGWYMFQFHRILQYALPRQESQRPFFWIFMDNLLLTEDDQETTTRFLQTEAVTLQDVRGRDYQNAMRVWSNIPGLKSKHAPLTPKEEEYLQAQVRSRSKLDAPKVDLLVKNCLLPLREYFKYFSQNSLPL
Procedure, shortened: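 Dnmt3a-3L (0.5 μM) with 5 μM dsDNA, 25 μM SAM and 10 μM inhibitor in 20 mM Tris pH 7.5, 40 mM NaCl, 4 mM DTT, 20% glycerol, run 1 h at 37 °C.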

[5] = target: T1, DNA adenine methylase (Escherichia coli K-12) (UniProt P0AEE8); assay: Inhibition of Escherichia coli Dam using 5'-CCG CGG ATC CTG CT-3' and 3'-GGC GCC TAG GAC GA-5' as substrate and SAM as cosubstrate at 10 uM incubated for 5 mins
T1 sequence (whole entry): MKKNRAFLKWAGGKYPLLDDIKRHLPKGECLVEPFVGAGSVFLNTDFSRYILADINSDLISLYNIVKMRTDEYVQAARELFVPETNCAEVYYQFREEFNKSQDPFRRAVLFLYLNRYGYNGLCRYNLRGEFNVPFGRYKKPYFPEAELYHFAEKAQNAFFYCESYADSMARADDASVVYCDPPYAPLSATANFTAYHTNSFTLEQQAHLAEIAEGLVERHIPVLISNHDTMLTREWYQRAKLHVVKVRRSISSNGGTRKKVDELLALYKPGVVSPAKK
Procedure, shortened: (§2)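 Conditions were enzyme 0.1 μM, DNA 5 μM, SAM 30 μM, inhibitor 10 μM, at ~22 °C in 50 mM Tris–HCl pH 7.5, 100 mM NaCl, 1 mM DTT, 0.25% DMSO, run 5 min. Substrate and SAM levels were above K_M.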

[6] = target: T2, Histone-lysine N-methyltransferase EHMT2 (Homo sapiens) (UniProt Q96KQ7); assay: Inhibition of human G9a (913 to 1193 residues) expressed in Escherichia coli BL21 (DE3)-gold cells using histone H3 (1 to 21 residues) as substrate and 3H-SAM as cosubstrate at 10 uM pretreated with compound for 20 mins in presence of histone H3 (1 to 21 residues) followed by cosubstrate addition and measured after 1 hr; conditions: time 80.0 min
T2 sequence (whole entry): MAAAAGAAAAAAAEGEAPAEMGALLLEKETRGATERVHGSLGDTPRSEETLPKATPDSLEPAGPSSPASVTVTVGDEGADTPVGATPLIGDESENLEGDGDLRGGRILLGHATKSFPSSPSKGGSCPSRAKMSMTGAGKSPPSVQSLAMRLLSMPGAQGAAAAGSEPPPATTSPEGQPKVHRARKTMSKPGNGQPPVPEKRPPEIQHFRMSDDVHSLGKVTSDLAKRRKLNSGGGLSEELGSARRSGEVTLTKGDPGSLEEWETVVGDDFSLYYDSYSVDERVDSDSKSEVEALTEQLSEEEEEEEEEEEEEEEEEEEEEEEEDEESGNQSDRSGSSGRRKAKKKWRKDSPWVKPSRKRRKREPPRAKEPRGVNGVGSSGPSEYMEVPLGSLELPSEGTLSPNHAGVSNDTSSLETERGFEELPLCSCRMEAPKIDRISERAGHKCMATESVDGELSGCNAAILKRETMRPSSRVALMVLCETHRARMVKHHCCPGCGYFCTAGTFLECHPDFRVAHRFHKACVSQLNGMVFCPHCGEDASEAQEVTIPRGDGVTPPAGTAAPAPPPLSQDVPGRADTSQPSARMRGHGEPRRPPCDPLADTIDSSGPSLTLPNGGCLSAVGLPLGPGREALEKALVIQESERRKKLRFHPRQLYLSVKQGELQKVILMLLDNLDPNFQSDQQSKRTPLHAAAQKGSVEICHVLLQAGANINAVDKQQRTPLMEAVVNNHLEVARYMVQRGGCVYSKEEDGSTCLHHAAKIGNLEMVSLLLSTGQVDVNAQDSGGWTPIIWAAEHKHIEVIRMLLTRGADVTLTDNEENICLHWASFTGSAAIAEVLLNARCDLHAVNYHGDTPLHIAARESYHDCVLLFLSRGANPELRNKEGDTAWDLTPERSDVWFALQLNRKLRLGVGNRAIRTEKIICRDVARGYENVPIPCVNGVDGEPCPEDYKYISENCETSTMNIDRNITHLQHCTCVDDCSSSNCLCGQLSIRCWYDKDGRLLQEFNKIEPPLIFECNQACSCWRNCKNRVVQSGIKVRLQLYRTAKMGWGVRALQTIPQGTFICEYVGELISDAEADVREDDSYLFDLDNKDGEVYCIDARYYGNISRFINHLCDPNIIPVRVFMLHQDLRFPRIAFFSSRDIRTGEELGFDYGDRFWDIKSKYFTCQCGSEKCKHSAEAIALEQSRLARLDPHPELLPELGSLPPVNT
Procedure, shortened: (§3)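 Enzymes (DOT1L 1 nM; EZH2, G9a, PRMT1 5 nM) mixed with substrate (0.05 mg/mL oligonucleosomes for DOT1L; 0.05 mg/mL core histone for EZH2; 5 μM H3 1–21 peptide for G9a; 5 μM H4 for PRMT1). Compound (10 μM) added for 20 min at room temperature, then 1 μM ³H-SAM for 1 h at 30 °C; filter-paper read-out. Triplicates, mean ± SD.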

[7] = Inhibition of Clostridioides difficile-specific DNA adenine methyltransferase mediated methylation using 5'-CGA TTC AAA AAG TCC CAA G-3' and 3'-GCT AAG TTT TTC AGG GTT C-5' as substrate and SAM as cosubstrate preincubated for 5 mins followed by substrate and cosubstrate addition and measured after 3 mins by MTase glo assay
[8] = target: Histone-lysine N-methyltransferase EZH2 (Homo sapiens) (UniProt Q15910); assay: Inhibition of EZH2 (unknown origin) using chicken core histone as substrate and 3H-SAM as cosubstrate at 10 uM pretreated with compound for 20 mins in presence of chicken core histone followed by cosubstrate addition and measured after 1 hr; conditions: time 80.0 min; procedure, shortened: as §3
Chain of Histone-lysine N-methyltransferase EZH2 (Homo sapiens) (Q15910 whole entry, looked up): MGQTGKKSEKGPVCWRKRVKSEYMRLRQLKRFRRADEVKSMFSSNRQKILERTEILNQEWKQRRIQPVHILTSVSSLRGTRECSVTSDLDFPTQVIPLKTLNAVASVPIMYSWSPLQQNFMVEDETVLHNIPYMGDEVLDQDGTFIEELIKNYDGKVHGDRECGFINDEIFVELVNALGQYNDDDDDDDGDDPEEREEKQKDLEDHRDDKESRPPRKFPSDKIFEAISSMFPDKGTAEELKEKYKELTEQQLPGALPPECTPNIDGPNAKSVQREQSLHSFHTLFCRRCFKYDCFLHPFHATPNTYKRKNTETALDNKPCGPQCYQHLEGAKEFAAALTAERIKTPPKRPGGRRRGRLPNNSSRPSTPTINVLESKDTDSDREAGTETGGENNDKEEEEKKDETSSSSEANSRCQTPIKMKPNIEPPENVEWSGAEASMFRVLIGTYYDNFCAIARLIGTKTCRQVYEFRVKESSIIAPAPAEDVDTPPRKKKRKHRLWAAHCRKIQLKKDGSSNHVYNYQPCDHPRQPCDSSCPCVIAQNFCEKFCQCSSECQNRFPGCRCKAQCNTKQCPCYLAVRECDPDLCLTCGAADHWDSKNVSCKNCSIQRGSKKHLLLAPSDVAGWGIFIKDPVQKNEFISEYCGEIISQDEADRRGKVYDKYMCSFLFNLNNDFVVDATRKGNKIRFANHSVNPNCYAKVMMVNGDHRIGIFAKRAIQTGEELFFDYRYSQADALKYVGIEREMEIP

[9] = system: Caulobacter vibrioides; assay: Inhibition of Caulobacter vibrioides CcrM using 5'-CGA TTC AAA AAG TCC CAA G-3' and 3'-GCT AAG TTT TTC AGG GTT C-5' as substrate and SAM as cosubstrate at 10 uM incubated for 5 mins; procedure, shortened: as §2

| SMILES | inhibition [1] | Kd [2] | inhibition [3] | inhibition [4] | inhibition [5] | inhibition [6] | IC50 [7] | inhibition [8] | inhibition [9] |
| --- | --- | --- | --- | --- | --- | --- | --- | --- | --- |
| CC(C)(C)OC(=O)N1CCC(CCNc2ncnc3c2ncn3[C@@H]2O[C@H](CO)[C@@H](O)[C@H]2O)CC1 | inactive | 140 nM | inactive | inactive | inactive | inactive | 710 nM | inactive | inactive |
| OC[C@H]1O[C@@H](n2cnc3c(NCCCc4ccc(O)cc4)ncnc32)[C@H](O)[C@@H]1O | inactive | 230 nM | inactive | inactive | inactive | inactive | 510 nM | inactive | inactive |
| CC(C)(C)OC(=O)N1CCC(CCCNc2ncnc3c2ncn3[C@@H]2O[C@H](CO)[C@@H](O)[C@H]2O)CC1 | inactive | 140 nM | inactive | inactive | inactive | inactive | 390 nM | inactive | inactive |
